Measured values collected from several papers.
Each line is one published result; the experiments were not run side by side.
Target: Serine/threonine-protein kinase WNK2 (WNK2, Homo sapiens, UniProt Q9Y3S1)

O=C(NCC1CCOCC1)c1n[nH]cc1NC(=O)c1c(F)cccc1F  remaining binding (binding; competition with immobilised ligand; 1 µM): 81%
c1cncc(-c2cccc(Nc3nccc(NC4CCCCC4)n3)c2)c1  remaining binding (binding; competition with immobilised ligand; 10 µM): 100%
CN(C)c1nccc(-c2cnc3ncccn23)n1  remaining binding (binding; 1 µM): 94%
Cc1c[nH]c2nccc(Oc3c(F)cc(Nc4cc(Cl)nc(N)n4)cc3F)c12  remaining binding (cell-free assay; competition with immobilised ligand; 0.1 µM): 96%
COc1ccnn2ncc(-c3ccnc(N(C)C)n3)c12  remaining binding (binding; 1 µM): 100%
FC(F)(F)Oc1cccc(-c2cnc3ccc(-c4ccncc4)nn23)c1  remaining binding (binding; competition with immobilised ligand; 5 µM): 86%
Cc1cnc(Nc2ccc(C(=O)N3CCC(N4CCCC4)CC3)cc2)nc1-c1cc2ccccc2s1  remaining binding (binding; competition with immobilised ligand; 1 µM): 69%
C[C@@H](c1cccc(C#N)c1)n1cc(Cl)cc(C(N)=O)c1=N  remaining binding (cell-free assay; competition with immobilised ligand; 1 µM): 67%
C[C@H]1CCN(c2nccc(-c3cnn4ncccc34)n2)C1  remaining binding (binding; 1 µM): 98%
CCC(=N\O)/C(C)=C/c1ccc(F)cc1  remaining binding (cell-free assay; competition with immobilised ligand; 1 µM): 80%
N[C@H]1CCN(c2nccc(-c3cnn4ncccc34)n2)C1  remaining binding (binding; 1 µM): 100%
COc1cnc(Nc2cccc(S(N)(=O)=O)c2)nc1N1CCN(c2ccccc2)CC1  remaining binding (binding; competition with immobilised ligand; 1 µM): 35%
O=C(c1ccc(Nc2nccc(-c3cc4ccccc4s3)n2)cc1)N1CCC(N2CCCC2)CC1  remaining binding (binding; competition with immobilised ligand; 1 µM): 87%
Cc1c(NC(=O)c2cc(C(N)=O)nc3cc(F)ccc23)c(C(F)(F)F)nn1Cc1ccc(C(C)(C)C)cc1  remaining binding (cell-free assay; competition with immobilised ligand; 1 µM): 100%
COc1cnc(Nc2cccc(S(N)(=O)=O)c2)nc1N1CCN(c2ccccc2)C(=O)C1  remaining binding (binding; competition with immobilised ligand; 1 µM): 100%
CCS(=O)(=O)c1cc2cc(C[C@@](O)(CC(C)(C)c3ccc(F)cc3C(N)=O)C(F)(F)F)[nH]c2cn1  remaining binding (cell-free assay; competition with immobilised ligand; 1 µM): 46%
F[C@@H]1CCN(c2nccc(-c3cnn4ncccc34)n2)C1  remaining binding (binding; 1 µM): 100%
O=C(c1ccc(Nc2ncc(Cl)c(-c3cc4ccccc4s3)n2)cc1)N1CCC(N2CCCC2)CC1  remaining binding (binding; competition with immobilised ligand; 1 µM): 83%
Cc1nc(Cc2cccc(C(F)(F)F)c2)sc1-c1ccc(C(N)=O)nc1  remaining binding (cell-free assay; competition with immobilised ligand; 1 µM): 100%
Cc1cnn2ncc(-c3ccnc(N(C)C)n3)c2c1  remaining binding (binding; 1 µM): 100%
